MT1-MMP act inh = inhibitors of human MT1-MMP activation; GFP/RFP ratio change, % at 20 µM; HT1080 RFP-PRO-GFP cells, GFP/RFP ratio fluorescence, overnight; percent of plate control window, DMSO zero; P50281; 360,000 compounds, 0.061% hits; AID 651647;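 active means GFP/RFP ratio change of at least 30% with cell ATP level not reduced by more than half and red fluorescence within 50% of control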
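Test system: HT1080 RFP-PRO-GFP cells; Benchmarks: DMSO and RFP-L50D-GFP cell wells; Timing: cells overnight before dosing, compound overnight, 37 °C, 5% CO2; Compound: one 20 µM compound dose with 1% DMSO; Read-out: GFP/RFP fluorescence ratio.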
eIF4H inh = inhibitors of RNA binding by human eIF4H; Q15056; eIF4H fluorescence polarization binding assay; inhibition, % at 35 µM; 290,000 compounds, 0.94% hits;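 further: calls also rest on retests at 20 µM and on dose response follow-up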
SKN-1 block = C. elegans SKN-1 inhibition. C. elegans VP596 Pgst-4::GFP/RFP ratio, acrylamide-induced, 24 h. inhibition, % at 21.8 µM. 360,000 compounds, 0.49% hits. AID 624304;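 active means interference check ratio from 0.5 to 1.5 plus GFP to RFP signal ratio inhibition reaching or exceeding a fixed threshold, cut at about 30% in these data, passing the limit was not always enough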
PABP1 MLLE inh = blocks PAM2 peptide binding to the PABP1 MLLE domain; P11940; 360,000 compounds, 0.36% hits; AID 588489; GST-MLLE / FITC-PAM2 fluorescence polarization; inhibition, % at 20 µM; in the data active means inhibition above about 35%, passing the limit was not always enough;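 further: plate controls were DMSO wells with GST-MLLE for no effect and wells lacking GST-MLLE protein for full effect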
Target sequence (P11940 whole entry, looked up, the tested form may be a part): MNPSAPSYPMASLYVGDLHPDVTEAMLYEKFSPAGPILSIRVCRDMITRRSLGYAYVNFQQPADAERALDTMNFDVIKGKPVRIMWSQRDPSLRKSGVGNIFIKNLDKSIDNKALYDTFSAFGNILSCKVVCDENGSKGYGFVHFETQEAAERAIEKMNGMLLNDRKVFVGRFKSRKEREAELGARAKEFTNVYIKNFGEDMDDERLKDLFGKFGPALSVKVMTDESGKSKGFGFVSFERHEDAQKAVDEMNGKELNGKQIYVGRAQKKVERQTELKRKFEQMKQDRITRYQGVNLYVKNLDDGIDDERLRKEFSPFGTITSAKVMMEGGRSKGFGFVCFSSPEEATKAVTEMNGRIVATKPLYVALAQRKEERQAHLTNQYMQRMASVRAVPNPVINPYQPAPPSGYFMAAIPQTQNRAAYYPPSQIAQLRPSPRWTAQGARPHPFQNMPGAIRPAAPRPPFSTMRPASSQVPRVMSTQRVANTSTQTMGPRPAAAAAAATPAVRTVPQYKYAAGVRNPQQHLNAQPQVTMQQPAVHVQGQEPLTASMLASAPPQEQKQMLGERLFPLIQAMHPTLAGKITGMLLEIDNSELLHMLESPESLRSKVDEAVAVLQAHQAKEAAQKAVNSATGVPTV
PABP FP inh = PABP-poly(A) binding inhibition; P11940; PABP-poly(A) RNA binding, fluorescence polarization; inhibition, % at 35 µM; 290,000 compounds, 1% hits; AID 2014;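 further: calls also rest on retests at 20 µM and on dose response follow-up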
MT1-MMP act val = validation of inhibitors of human MT1-MMP activation | 200 compounds, 10% hits | shares compounds with MT1-MMP act inh | HT1080 RFP-PRO-GFP cells, GFP and RFP fluorescence ratio, overnight | AID 652235 | inhibition, % at 20 µM;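 active means inhibition of at least 50% in the primary cell screen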
Active calls of the source: *; ? = inconclusive; . = not tested or not shown. Shown are actives, neighbours in structure and some others; about 1.7% of the full set was active somewhere. Unless noted, how the calls were made is not given here.

SMILES	MT1-MMP act inh	eIF4H inh	SKN-1 block	PABP1 MLLE inh	PABP FP inh	MT1-MMP act val
CC(=O)Nc1ccc(S(=O)(=O)NCc2ccc3[nH]c(C)cc3c2)cc1	31*	5	21	33	-4	17
O=C1c2cccc(NCCCNCCO)c2C(=O)c2cccc(NCCCNCCO)c21	68*	.	78	-1	.	55*
O=C(NNc1c2ccccc2nc2ccccc12)c1ccccc1O	32*	-3	9	-43	-1	39
COc1ccc(NC(=O)C(c2ccc(C#N)cc2)n2c(=O)c(-c3ccco3)nc3ccccc32)cc1 (stereo not given)	3	.	22	.	.	.
O=C1c2cccc(Cl)c2C(=O)c2c1cccc2N1CCCC1	46*	.	50	4	.	16
COc1ccc(OCC(=O)NNc2c3ccccc3nc3ccccc23)cc1	35*	-9	-21	-3	-12	32
Cc1ccc(S(=O)(=O)NCc2ccc3[nH]c(C)cc3c2)cc1	-2	19	24	2	7	.
COc1cc(/C=C2\SC(=O)N(c3ccccc3Cl)C2=O)cc([N+](=O)[O-])c1O	31*	0	2	-5	14	27
O=C(O)c1cc(N=Nc2c(O)ccc3ccccc23)cc(C(=O)O)c1	33*	-7	33	-40	1	30
CCN(CC)CCCN1C(=O)CSC1c1ccc2c(c1)OCO2 (stereo not given)	0	-2	-5	10	4	.
CC/C(=N\Nc1ccc([N+](=O)[O-])cc1[N+](=O)[O-])c1ccc(O)cc1	35*	-15	19	2	5	27
CCN(C(=O)COC(=O)c1cc([N+](=O)[O-])ccc1N1CCOCC1)C1CCCCC1	0	.	6	-22	.	.
O=C(NC(=S)Nc1cccc2cc(O)ccc12)c1ccco1	-1	1	-9	38	23	.
Cc1cccc(NC(=S)NCc2ccc3c(c2)cc(C)n3C)c1C	41*	11	37	-21	7	8
CCOC(=O)c1ccc(NC(=O)c2nc[nH]c2C(=O)N[C@@H](C)C(=O)OC(C)(C)C)cc1	0	2	13	-3	2	.
COc1ccc(Nc2nc(-c3c[nH]c4ccccc34)cs2)cc1	33*	14	4	-32	-1	8
Cc1nn(C)c2c(=O)c(=O)c2n(C)[nH]1	4	-5	6	-9	-4	.
Cc1ccc(-c2nc(CC(=O)Nc3cccc(S(=O)(=O)NC4=NCCC4)c3)cs2)cc1	5	.	16	-35	.	.
COc1cc(/C=N/c2oc(C)c(C)c2C#N)cc(Br)c1O	33*	35	13	-144	-19	8
CCOc1ccc(N(CC(=O)NC2CCCCC2)C(=O)CNC(=O)c2cccs2)cc1	0	6	5	3	8	.
CC1=NN(c2ccccc2)C(=O)/C1=C/N(C)C	0	-1	-9	11	12	.
Cc1ccccc1N=C/C=C1\N(C)c2ccccc2C1(C)C	56*	-8	16	4	28	8
CCCCOc1cccc(-c2cc(C(=O)NNC(=S)NCC)c3ccccc3n2)c1	39*	17	12	29	8	6
COc1ccc(N=C2S/C(=C\c3ccc(N4CCOCC4)o3)C(=O)N2CCc2c[nH]c3ccccc23)cc1	-288	7	8	68	2	.
CC(=O)Nc1sc2c(c1C#N)CC(C)(C)NC2(C)C	-1	-5	5	6	-2	.
SMILES	MT1-MMP act inh	eIF4H inh	SKN-1 block	PABP1 MLLE inh	PABP FP inh	MT1-MMP act val
COC(=O)CCC(=O)OC1(C)C(=O)C2=CN(CC3CC3)C(c3ccc(OC)cc3)=CC2=C(Br)C1=O (stereo not given)	30*	25	24	-11	29	15
Cn1c2ccc(F)cc2c2nnc(SCCN3CCOCC3)nc21	-1	7	26	37	9	.
COc1cc(OC)cc(-c2nc(-c3cccs3)no2)c1	-2	27	-1	2	5	.
Cc1nc2c(=O)[nH]c(=S)[nH]c2[nH]c1=O	-17	.	-5	-3	.	.
Cc1cc2cc(CNC(=O)Cc3ccc([N+](=O)[O-])cc3)ccc2n1C	42*	47	39*	40*	16	3
CC1(OC(=O)C2CCCC2)C(=O)C=C2C=C3CCCCN3C=C2C1=O (stereo not given)	-1	?	-3	18	?	.
COc1ccc(-c2oc3ccc(-c4ccc(OC)nc4)cc3c2C#CC2(O)CCCCC2)cc1	32*	-5	15	-12	-3	10
NS(=O)(=O)c1ccc(N=Nc2c(O)ccc3ccccc23)cc1	1	-5	4	-6	9	.
Oc1ccc(N=Nc2c(O)ccc3ccccc23)cc1	73*	-13	32	-22	9	41
COc1cccc(CN2CCC(Oc3ccc(C(=O)N4CCCCC4)cc3)CC2)c1O	0	-4	4	-2	-10	.
Cc1cc(=O)n2[nH]c(-c3ccc(C(C)(C)C)cc3)cc2n1	34*	7	-4	9	7	24
CCOC(=O)/C(C#N)=C/c1cccn1-c1ccc(Cl)cc1	1	-13	-13	-2	-6	.
O=C(O)CCC(=O)Nc1ccccc1Oc1ccccc1	-1	1	0	1	46	.
CCc1nc2c(OCc3ccc(OC)cc3)cccn2c1N(C)C(=O)c1ccco1	-7	.	7	-1	.	.
O=c1[nH]nc(CNc2ccc(O)cc2)c2ccccc12	49*	59*	33	6	55*	-2
Clc1cccc(CSc2nccn2-c2ccccc2)c1	2	2	12	1	-9	.
Cc1ccccc1-n1c(SC/C(O)=C(\C#N)c2nc3ccccc3[nH]2)nnc1-c1ccncc1	-12	31	1	-41	32	.
Cc1cc2cc(CNS(=O)(=O)c3ccc4ccccc4c3)ccc2n1C	45*	29	54	43*	14	6
COc1cccc(NC(=S)NCc2ccc3c(c2)cc(C)n3C)c1	38*	-9	35	7	-9	10
Cc1cc2cc(CNC(=O)C3CCCC3)ccc2n1C	35*	45	53	4	40	-5
COC(=O)C1=C(C)NC(=O)C1(Nc1nccs1)C(F)(F)F (stereo not given)	0	13	12	3	1	.
COc1ccc(Nc2ccccc2N)cc1	31*	2	7	-52	-10	51*
Cc1cc2nc3s/c(=C/c4ccc(-c5ccccc5C(=O)O)o4)c(=O)n3c2cc1C	-61	36	5	-143	42	.
COC(=O)c1c(C)[nH]c(O)c1C=Nc1ccc(Oc2ccccc2)cc1	-13	?	2	-84	2	.
CC(=O)Nc1ccc(S(=O)(=O)NC(C)c2ccncc2)cc1 (stereo not given)	6	.	4	17	.	.

High-throughput results deposited in PubChem BioAssay by Sanford-Burnham Center for Chemical Genomics.
